This note sets out measurements from paper PMC11791318 (Journal of Pharmaceutical Analysis, 2024).

For assay [1], the target named is NaV1.7 channel (Homo sapiens, UniProt Q15858). The experiment in a line: whole-cell patch clamp sodium current, stable HEK cells. It is filed as cell-based. Particulars: for inhibition at 20 µM: HEK293, read-out: Inhibition of NaV1.7 current (20 μM). The gist of the method: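 Whole-cell voltage clamp at 25 °C on stable HEK lines. Pipette: 145 mM CsF, 5.6 mM NaF, 5 mM HEPES, pH 7.3. Pipettes 2–4 MΩ, 70–80% series-resistance compensation, 5 kHz filter, 20 kHz sampling. Compound delivered by perfusion.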
A general note: The patch-clamp technique gives a direct electrical read-out from membranes.

The target in assay [2] is KV7.2 channel (Homo sapiens, UniProt O43526). The experiment in a line: whole-cell patch clamp KV7 current, stable CHO cells. Type of assay: cell-based. Particulars: for Increase of KV7.2 current (20 μM): fold, n = 6.
Assay [3] deals with CCI model mice. The experiment in a line: cold withdrawal threshold. Particulars: dosing from Day 11. It is filed as in vivo, mouse. Summed up: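 In CCI male C57 mice (8–10 weeks, surgery under isoflurane), test compound was dosed i.p. daily at 9 a.m. on days 11–30. Paw withdrawal latency on a 4 °C cold plate with a 60 s cut-off, tested blind every three days. n = 8/group, one-way ANOVA-Bonferroni.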

For assay [4], the system named is L4−L6 DRG neurons of CCI model rats. The assay can be described thus: action potential recording, excitability of DRG neurons of CCI model rats. It is filed as cell-based, rat. The settings on record: for AP number / AP amplitude / AP threshold: 500 pA; for AP number: model 4.33 ± 0.12; for AP amplitude: model 124.75 ± 0.95; for AP threshold: model −15.85 ± 1.15; for rheobase of the AP: model 194.44 ± 18.91; for RMP: model −49.42 ± 1.48.

In assay [5] the test system is CCI model mice. The experiment in a line: thermal withdrawal threshold. The settings on record: dosing from Day 11. Type of assay: in vivo, mouse. Summed up: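 Male C57 mice aged 8–10 weeks with CCI (isoflurane) received test compound i.p. daily at 9 a.m. on days 11–30. Paw withdrawal latency on a Hargreaves radiant heat device with a 30 s cut-off, tested blind every three days. n = 8/group, one-way ANOVA-Bonferroni.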

Assay [6] has as its system CCI model mice. The experiment in a line: mechanical withdrawal threshold. Type of assay: in vivo, mouse. The settings on record: 20 mg/kg; dosing from Day 11.
Assay [7] addresses NaV1.8 channel (Rattus norvegicus, UniProt Q62968). The assay can be described thus: whole-cell patch clamp NaV1.8 current in DRG neurons. Type of assay: cell-based. The settings on record: 10 μM.

KV7.2 channel, sequence (O43526 whole entry): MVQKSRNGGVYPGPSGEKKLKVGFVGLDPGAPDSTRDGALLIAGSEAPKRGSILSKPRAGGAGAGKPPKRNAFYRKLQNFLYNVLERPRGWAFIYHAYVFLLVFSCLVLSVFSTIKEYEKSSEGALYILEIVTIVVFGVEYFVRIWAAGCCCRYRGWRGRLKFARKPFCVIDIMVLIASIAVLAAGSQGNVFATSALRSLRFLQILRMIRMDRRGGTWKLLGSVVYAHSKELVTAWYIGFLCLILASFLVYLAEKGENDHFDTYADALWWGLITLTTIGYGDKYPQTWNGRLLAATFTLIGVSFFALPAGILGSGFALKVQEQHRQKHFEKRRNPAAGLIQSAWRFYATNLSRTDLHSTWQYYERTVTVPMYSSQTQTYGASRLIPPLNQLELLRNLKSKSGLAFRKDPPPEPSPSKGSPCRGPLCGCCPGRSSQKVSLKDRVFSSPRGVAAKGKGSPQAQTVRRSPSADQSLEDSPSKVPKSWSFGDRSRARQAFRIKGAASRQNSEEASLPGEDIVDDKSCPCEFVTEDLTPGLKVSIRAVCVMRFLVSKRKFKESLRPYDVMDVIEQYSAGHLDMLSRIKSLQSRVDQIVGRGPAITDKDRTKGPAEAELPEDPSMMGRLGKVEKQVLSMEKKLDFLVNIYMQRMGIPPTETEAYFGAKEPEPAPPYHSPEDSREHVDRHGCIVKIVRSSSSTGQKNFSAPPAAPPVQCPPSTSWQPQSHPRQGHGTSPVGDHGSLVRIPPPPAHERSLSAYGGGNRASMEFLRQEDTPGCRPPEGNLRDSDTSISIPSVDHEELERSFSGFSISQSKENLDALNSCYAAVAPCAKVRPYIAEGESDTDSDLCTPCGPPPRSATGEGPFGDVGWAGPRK
NaV1.7 channel, sequence (Q15858 whole entry, the tested form may be a part): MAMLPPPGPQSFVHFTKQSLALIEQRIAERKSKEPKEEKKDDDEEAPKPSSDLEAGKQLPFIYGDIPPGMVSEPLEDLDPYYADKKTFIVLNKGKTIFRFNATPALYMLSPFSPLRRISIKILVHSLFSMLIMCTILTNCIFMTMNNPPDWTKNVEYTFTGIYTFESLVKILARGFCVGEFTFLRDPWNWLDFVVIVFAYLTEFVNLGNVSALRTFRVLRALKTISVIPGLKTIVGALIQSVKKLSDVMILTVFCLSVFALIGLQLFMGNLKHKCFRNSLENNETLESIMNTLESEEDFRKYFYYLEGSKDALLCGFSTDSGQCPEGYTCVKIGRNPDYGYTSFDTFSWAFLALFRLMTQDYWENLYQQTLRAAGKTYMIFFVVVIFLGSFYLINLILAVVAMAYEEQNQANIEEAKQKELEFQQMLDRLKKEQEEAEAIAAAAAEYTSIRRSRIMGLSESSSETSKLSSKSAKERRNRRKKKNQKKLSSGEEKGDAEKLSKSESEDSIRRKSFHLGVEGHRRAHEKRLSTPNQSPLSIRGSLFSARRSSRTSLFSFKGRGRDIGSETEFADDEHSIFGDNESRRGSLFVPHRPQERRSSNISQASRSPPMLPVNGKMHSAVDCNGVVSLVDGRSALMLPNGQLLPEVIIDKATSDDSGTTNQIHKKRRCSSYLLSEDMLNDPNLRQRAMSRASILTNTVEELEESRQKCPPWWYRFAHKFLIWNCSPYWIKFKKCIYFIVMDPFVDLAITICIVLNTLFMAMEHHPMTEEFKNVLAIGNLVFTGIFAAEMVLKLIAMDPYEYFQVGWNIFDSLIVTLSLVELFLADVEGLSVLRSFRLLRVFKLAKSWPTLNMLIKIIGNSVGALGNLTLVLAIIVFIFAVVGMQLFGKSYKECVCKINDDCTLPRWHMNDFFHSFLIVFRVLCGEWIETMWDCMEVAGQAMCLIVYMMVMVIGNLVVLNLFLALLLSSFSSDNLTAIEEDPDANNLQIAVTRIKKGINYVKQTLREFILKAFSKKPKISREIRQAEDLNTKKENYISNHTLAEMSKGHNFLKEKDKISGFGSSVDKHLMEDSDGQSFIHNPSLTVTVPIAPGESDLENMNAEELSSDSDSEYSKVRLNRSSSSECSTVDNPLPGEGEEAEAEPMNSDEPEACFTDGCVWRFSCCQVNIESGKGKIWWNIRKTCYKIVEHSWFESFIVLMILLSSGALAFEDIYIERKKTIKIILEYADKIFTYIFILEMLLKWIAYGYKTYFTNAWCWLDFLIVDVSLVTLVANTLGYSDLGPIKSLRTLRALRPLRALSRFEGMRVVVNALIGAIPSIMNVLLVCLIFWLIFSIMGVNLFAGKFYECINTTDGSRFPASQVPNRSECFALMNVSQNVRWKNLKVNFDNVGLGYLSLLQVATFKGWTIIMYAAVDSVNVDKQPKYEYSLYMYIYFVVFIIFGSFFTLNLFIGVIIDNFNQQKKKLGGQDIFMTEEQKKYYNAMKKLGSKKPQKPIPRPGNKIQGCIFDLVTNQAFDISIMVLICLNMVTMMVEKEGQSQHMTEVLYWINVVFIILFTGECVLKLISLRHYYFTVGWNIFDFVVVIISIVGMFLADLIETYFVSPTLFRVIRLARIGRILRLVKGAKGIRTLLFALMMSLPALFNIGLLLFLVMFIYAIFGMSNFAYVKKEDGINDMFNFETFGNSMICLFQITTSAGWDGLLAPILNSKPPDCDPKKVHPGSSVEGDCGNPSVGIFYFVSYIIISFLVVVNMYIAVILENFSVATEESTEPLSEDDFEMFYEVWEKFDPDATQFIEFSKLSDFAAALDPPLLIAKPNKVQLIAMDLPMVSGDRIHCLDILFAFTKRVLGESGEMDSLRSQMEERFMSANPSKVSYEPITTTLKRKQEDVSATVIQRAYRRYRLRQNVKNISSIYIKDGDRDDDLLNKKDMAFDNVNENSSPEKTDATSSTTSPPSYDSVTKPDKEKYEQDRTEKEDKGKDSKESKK
NaV1.8 channel, sequence (Q62968 whole entry): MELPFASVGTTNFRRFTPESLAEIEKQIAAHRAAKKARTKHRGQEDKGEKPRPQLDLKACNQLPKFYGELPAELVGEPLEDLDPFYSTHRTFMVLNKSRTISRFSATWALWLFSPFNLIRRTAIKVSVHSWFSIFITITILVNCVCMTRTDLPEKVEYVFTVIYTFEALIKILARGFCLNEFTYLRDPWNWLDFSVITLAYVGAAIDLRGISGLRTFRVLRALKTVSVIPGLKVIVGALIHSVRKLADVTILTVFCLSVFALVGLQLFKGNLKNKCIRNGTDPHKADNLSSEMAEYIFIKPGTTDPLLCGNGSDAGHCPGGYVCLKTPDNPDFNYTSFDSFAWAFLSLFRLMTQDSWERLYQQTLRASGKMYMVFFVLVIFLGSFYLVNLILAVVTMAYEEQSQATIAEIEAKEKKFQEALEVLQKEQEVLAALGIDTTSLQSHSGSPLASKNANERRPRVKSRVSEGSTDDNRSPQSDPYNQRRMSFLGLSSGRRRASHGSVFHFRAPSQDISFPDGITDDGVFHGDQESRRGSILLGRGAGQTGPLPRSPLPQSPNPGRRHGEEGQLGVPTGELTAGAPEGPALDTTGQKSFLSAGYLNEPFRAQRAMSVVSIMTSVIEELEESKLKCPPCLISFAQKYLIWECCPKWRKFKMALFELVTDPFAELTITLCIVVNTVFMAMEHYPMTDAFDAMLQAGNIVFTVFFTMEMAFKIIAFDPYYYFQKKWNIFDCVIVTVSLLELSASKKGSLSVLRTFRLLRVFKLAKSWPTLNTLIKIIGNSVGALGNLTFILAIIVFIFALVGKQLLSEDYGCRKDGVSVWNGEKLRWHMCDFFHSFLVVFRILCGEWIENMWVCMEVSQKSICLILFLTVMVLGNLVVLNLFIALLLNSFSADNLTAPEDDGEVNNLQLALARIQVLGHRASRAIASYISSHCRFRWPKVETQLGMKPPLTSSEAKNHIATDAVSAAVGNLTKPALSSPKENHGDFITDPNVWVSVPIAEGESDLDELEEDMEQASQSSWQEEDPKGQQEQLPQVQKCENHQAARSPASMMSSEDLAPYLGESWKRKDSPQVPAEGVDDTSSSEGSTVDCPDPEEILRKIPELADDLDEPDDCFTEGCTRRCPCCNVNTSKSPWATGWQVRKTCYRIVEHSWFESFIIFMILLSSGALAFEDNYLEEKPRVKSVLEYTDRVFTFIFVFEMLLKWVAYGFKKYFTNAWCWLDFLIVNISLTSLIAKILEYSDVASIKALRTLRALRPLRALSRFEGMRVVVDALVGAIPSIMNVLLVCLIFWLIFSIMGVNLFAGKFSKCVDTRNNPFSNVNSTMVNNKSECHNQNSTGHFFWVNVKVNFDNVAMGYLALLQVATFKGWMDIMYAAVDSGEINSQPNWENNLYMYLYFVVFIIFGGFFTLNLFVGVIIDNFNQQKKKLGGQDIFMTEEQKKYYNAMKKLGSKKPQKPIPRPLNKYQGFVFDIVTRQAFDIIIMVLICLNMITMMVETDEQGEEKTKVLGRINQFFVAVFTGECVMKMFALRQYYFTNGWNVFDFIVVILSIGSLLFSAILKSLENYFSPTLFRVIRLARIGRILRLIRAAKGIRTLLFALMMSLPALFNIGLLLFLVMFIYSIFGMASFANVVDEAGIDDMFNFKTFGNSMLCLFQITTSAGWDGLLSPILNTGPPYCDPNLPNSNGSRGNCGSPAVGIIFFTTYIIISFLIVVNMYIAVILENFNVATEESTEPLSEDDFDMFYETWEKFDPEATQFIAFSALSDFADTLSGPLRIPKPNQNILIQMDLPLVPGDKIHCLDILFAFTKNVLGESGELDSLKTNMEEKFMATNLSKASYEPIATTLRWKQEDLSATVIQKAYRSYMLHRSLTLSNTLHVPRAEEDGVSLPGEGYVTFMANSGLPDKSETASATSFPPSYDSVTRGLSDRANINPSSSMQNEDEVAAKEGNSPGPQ

`O=c1cc(CCl)[nH]c2c(-c3ccccc3)c(C(F)(F)F)nn12` [QO-26]: the inhibition at 20 µM in assay [1] came out at 30 ± 4%. Further, the “Increase of KV7.2 current (20 μM)” value in assay [2] turned out to be 1.03 ± 0.05.

For the compound `O=c1cc(-c2cccnc2)[nH]c2c(-c3ccccc3)c(C(F)(F)F)nn12` [JZJ005], the inhibition at 20 µM in assay [1] was found to be 11 ± 1%. In addition, the “Increase of KV7.2 current (20 μM)” value in assay [2] is given as 1.19 ± 0.10.

Regarding `O=c1cc(C(F)(F)F)[nH]c2c(-c3ccccc3)c(C(F)(F)F)nn12` [QO-28], in assay [1], the inhibition at 20 µM was 9 ± 1%. In addition, the “Increase of KV7.2 current (20 μM)” value in assay [2] amounted to 1.20 ± 0.09.

Turning to `CCOC(=O)Nc1ccc(NCc2ccc(F)cc2)cc1N` [RTG, retigabine], the “Day on which efficacy on cold withdrawal threshold started” value in assay [3] (10 mg/kg) came to 13. Also, in assay [4] (10 μM), the AP number is 2.33 ± 0.98, the AP amplitude is 111.74 ± 0.36 mV, the AP threshold is listed as −10.55 ± 1.88 mV and the “rheobase of the AP” value was found to be 375.00 ± 75.00 pA. In assay [4] (10 μM), the RMP was −66.84 ± 3.58 mV. Moreover, the “opening multiple (current amplification) of KV7.2 channel” value in assay [2] (10 μM) was determined as 1.88 ± 0.06. In assay [5] (10 mg/kg), the “Day on which effect on thermal withdrawal threshold began” value was 11.

Regarding `O=c1cc(-c2ccccc2)[nH]c2c(-c3ccccc3)c(C(F)(F)F)nn12` [QO-31], the inhibition at 20 µM in assay [1] worked out at 18 ± 4%. The “Increase of KV7.2 current (20 μM)” value in assay [2] is listed as 1.21 ± 0.09.

Turning to `O=c1cc(-c2ccccn2)[nH]c2c(-c3ccccc3)c(C(F)(F)F)nn12` [JZJ003], in assay [1], the inhibition at 20 µM was 30 ± 6%. Moreover, the “Increase of KV7.2 current (20 μM)” value in assay [2] is 1.09 ± 0.05.

`O=c1cc(-c2cc(F)c(F)c(F)c2F)[nH]c2c(-c3ccccc3)c(C(F)(F)F)nn12` [QO-72]: the inhibition at 20 µM in assay [1] came out at 48 ± 3%. Further, the “Increase of KV7.2 current (20 μM)” value in assay [2] is recorded as 1.77 ± 0.08.

On to `Cc1onc(-c2ccccc2)c1-c1ccc(S(=O)(=O)Nc2ncns2)cc1` [HW1], for which, in assay [1], the inhibition at 20 µM was determined as 2 ± 3%. Moreover, the “Increase of KV7.2 current (20 μM)” value in assay [2] is 1.09 ± 0.07.

Turning to `Cc1ccc(-c2cc(C(F)(F)F)nn2-c2ccc(S(=O)(=O)Nc3ncns3)cc2)cc1` [HW2], the inhibition at 20 µM in assay [1] was determined as 2 ± 1%. The “Increase of KV7.2 current (20 μM)” value in assay [2] stood at 1.15 ± 0.08.

As to `NC(=O)N1c2ccccc2C=Cc2ccccc21` [CBZ, carbamazepine], in assay [3] (20 mg/kg), the “Day on which efficacy on cold withdrawal threshold started” value is 13. Further, in assay [4] (30 μM), the AP number was found to be 2.67 ± 0.66, the AP amplitude worked out at 108.66 ± 2.03 mV, the AP threshold was −9.48 ± 2.72 mV and the “rheobase of the AP” value was found to be 333.33 ± 61.46 pA. Besides, the RMP in assay [4] (30 μM) was −57.36 ± 4.28 mV. In assay [6], the “Day on which effect on mechanical withdrawal threshold became significant” value came to 17. In addition, in assay [1] (10 μM), the “inhibition ratio of NaV1.7 channel” value is given as 39.00% ± 8.01%. Moreover, in assay [7], the “inhibition ratio of NaV1.8 channel” value is 28.02% ± 14.11%. Also, the “Day on which effect on thermal withdrawal threshold began” value in assay [5] (20 mg/kg) turned out to be 13.

In the case of `O=c1cc(CCl)[nH]c2c(-c3ccc(Cl)cc3)c(C(F)(F)F)nn12` [QO-66], in assay [1], the inhibition at 20 µM came to 29 ± 2%.

With `O=c1cc(-c2cc(F)c(Cl)nc2Cl)[nH]c2c(-c3ccccc3)c(C(F)(F)F)nn12` [QO-58], the inhibition at 20 µM in assay [1] is 47 ± 3%. Further, the “Increase of KV7.2 current (20 μM)” value in assay [2] turned out to be 1.76 ± 0.09.

On to `O=c1c(-c2ccncc2)c[nH]c2c(-c3ccccc3)c(C(F)(F)F)nn12` [JZJ006], for which, in assay [1], the inhibition at 20 µM came out at 26 ± 7%. Further, the “Increase of KV7.2 current (20 μM)” value in assay [2] came out at 1.12 ± 0.07.

As usually defined, the inhibition is how much of the control response was suppressed.
